Source: ChEMBL document CHEMBL4251707, “Stereochemical Structure Activity Relationship Studies (S-SAR) of Tetrahydrolipstatin” (ACS Med Chem Lett, 2018)

Assays:
Assay type in all cases: cell-based
NCI-H460 = assay: Cytotoxicity against human H460 cells assessed as reduction in cell viability after 72 hrs by MTT assay; details: NCI-H460, 72 h
Method in brief: (§1)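 Cells plated at 5 × 10^3 cell/well and grown 12 to 16 h, then exposed to compound for 72 h over 0.1 nM to 100 μM, with untreated wells as controls. Viability was read by MTT as absorbance at 570 nm.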

MCF7 = assay: Cytotoxicity against human MCF7 cells assessed as reduction in cell viability after 72 hrs by MTT assay; details: MCF7, 72 h; method in brief: as §1
MDA-MB-231 [1] = assay: Cytotoxicity against human MDA-MB-231 cells assessed as reduction in cell viability after 72 hrs by MTT assay; details: MDA-MB-231, 72 h; method in brief: as §1
MDA-MB-231 [2] = assay: Cytotoxicity against human MDA-MB-231 cells assessed as reduction in cell viability

CCCCCCCCCCC[C@@H](C[C@H]1OC(=O)[C@@H]1CCCCCC)OC(=O)[C@@H](CC(C)C)NC=O
IC50 (NCI-H460): > 100 µM
IC50 (MCF7): > 100 µM
IC50 (MDA-MB-231 [1]): > 100 µM

CCCCCCCCCCC[C@H](C[C@H]1OC(=O)[C@@H]1CCCCCC)OC(=O)[C@H](CC(C)C)NC=O
IC50 (NCI-H460): > 100 µM
IC50 (MCF7): > 100 µM
IC50 (MDA-MB-231 [1]): > 100 µM

CCCCCCCCCCC[C@H](C[C@@H]1OC(=O)[C@H]1CCCCCC)OC(=O)[C@H](CC(C)C)NC=O
IC50 (NCI-H460): > 100 µM
IC50 (MCF7): > 100 µM
IC50 (MDA-MB-231 [1]): > 100 µM

CCCCCCCCCCC[C@@H](C[C@H]1OC(=O)[C@@H]1CCCCCC)OC(=O)[C@H](CC(C)C)NC=O
IC50 (NCI-H460): > 100 µM
IC50 (MCF7): > 100 µM
IC50 (MDA-MB-231 [1]): > 100 µM

CCCCCCCCCCC[C@H](C[C@H]1OC(=O)[C@@H]1CCCCCC)OC(=O)[C@@H](CC(C)C)NC=O
IC50 (NCI-H460): > 100 µM
IC50 (MCF7): > 100 µM
IC50 (MDA-MB-231 [1]): > 100 µM

CCCCCCCCCCC[C@@H](C[C@@H]1OC(=O)[C@H]1CCCCCC)OC(=O)[C@@H](CC(C)C)NC=O
IC50 (NCI-H460): > 100 µM
IC50 (MCF7): > 100 µM
IC50 (MDA-MB-231 [1]): > 100 µM

CCCCCCCCCCC[C@H](C[C@@H]1OC(=O)[C@H]1CCCCCC)OC(=O)[C@@H](CC(C)C)NC=O
IC50 (NCI-H460): > 100 µM
IC50 (MCF7): > 100 µM
IC50 (MDA-MB-231 [1]): > 100 µM

CC[C@@]1(O)C(=O)OCc2c1cc1n(c2=O)Cc2cc3ccccc3nc2-1 [CAMPTOTHECIN]
IC50 (NCI-H460): 0.11 µM
IC50 (MCF7): 0.16 µM
IC50 (MDA-MB-231 [1]): 0.54 µM

CCCCCCCCCCC[C@@H](C[C@@H]1OC(=O)[C@H]1CCCCCC)OC(=O)[C@H](CC(C)C)NC=O [ORLISTAT]
IC50 (NCI-H460): > 100 µM
IC50 (MDA-MB-231 [2]): 13 µM
IC50 (MCF7): > 100 µM
IC50 (MDA-MB-231 [1]): > 100 µM
